Experimental data: ChEMBL document CHEMBL1123027, “Synthesis and biological activity of 5-thiobredinin and certain related 5-substituted imidazole-4-carboxamide ribonucleosides” (J Med Chem, 1985)

Columns and labels:
Rift Valley fever virus [1] = assay: In vitro antiviral activity was tested against rift valley fever virus(RVF) virus; type: functional; settings: read-out: ED50 (the source's name)
Human respirovirus 3 [2] = assay: In vitro antiviral activity was tested against parainfluenza type 3 (para3) virus; type: functional, para influenza virus; settings: read-out: ED50 (the source's name)
Rift Valley fever virus [3] = assay: (§1) Therapeutic index against Rift valley fever virus.; type: organism-based; settings: in vivo, read-out: Therapeutic index
Vero = assay: Maximum tolerated concentration (MTC) was evaluated in vero cells.; type: functional, Chlorocebus sabaeus
Method in brief: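 Confluent, uninfected Vero monolayers were given compound in seven 0.5-log steps, final 5 × 10⁻⁶ to 5 × 10⁻³ M, one well per concentration, for 72 h at 37 °C in 5% CO2. Wells were checked by microscope for changes in morphology or monolayer density (lysis, rounding, detachment). The MTC is the lowest concentration giving visible cytotoxicity.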

Mus musculus [4] = assay: The maximum tolerated dose was evaluated in mice and expressed in terms of mg/kg of body weight; type: functional
[5] = test system: Venezuelan equine encephalitis virus; assay: In vitro antiviral activity was tested against venezuelan equine encephalomyelitis (VEE) virus; type: functional; settings: read-out: ED50 (the source's name)
Human alphaherpesvirus 2 [6] = assay: In vitro antiviral activity was tested against herpes simplex type 2 (HSV-2); type: functional; settings: read-out: ED50 (the source's name)
Method in brief: (§2)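 Vero cell monolayers, grown 24 h at 37 °C in 5% CO2 to confluency, were infected with HSV-2 (strain 333) at 100 TCID50 per well. After 30-min adsorption at 37 °C, compound was added in seven 0.5-log steps, final 5 × 10⁻⁶ to 5 × 10⁻³ M, in duplicate wells. After 72 h at 37 °C, the ED50 was taken as 50% inhibition of viral CPE versus untreated controls.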

Vaccinia virus [7] = assay: In vitro antiviral activity was tested against vaccinia virus(VV); type: functional; settings: Orthopoxvirus vaccinia; read-out: ED50 (the source's name)
Mus musculus [8] = assay: The maximum tolerated dose was evaluated in mice expressed in terms of mg/kg of body weight; type: functional
Human alphaherpesvirus 2 [9] = assay: In vitro antiviral activity was tested against herpes simplex virus type 2 (HSV-2); type: functional; settings: read-out: ED50 (the source's name); method in brief: as §2
Human respirovirus 3 [10] = assay: In vitro antiviral activity was tested against parainfluenza virus type 3 (para3) virus; type: functional, para influenza virus; settings: read-out: ED50 (the source's name)
Vaccinia virus [11] = assay: In vitro antiviral activity was tested against vaccinia virus(VV) virus; type: functional; settings: Orthopoxvirus vaccinia; read-out: ED50 (the source's name)
Human alphaherpesvirus 2 [12] = assay: In vitro antiviral activity was tested against herpes simplex type 2 (HSV-2) virus; type: functional; settings: read-out: ED50 (the source's name)
[13] = test system: Venezuelan equine encephalomyelitis virus (VEE); assay: Therapeutic index against Venezuelan equine encephalomyelitis virus (VEE); settings: Venezuelan equine encephalitis virus; read-out: Therapeutic index
Mus musculus [14] = assay: The maximum tolerated dose was evaluated in mice and is expressed as mg/kg of body weight; type: functional
[15] = test system: Venezuelan equine encephalomyelitis virus (VEE); assay: Therapeutic index against Venezuelan equine encephalomyelitis virus.; type: organism-based; settings: venezuelan equine encephalitis virus, in vivo; read-out: Therapeutic index
Human respirovirus 3 [16] = assay: In vitro against parainfluenza type 3 (para3) virus; type: functional, para influenza virus; settings: read-out: ED50 (the source's name)
Rift Valley fever virus [17] = assay: as §1; settings: read-out: Therapeutic index
Mus musculus [18] = assay: The maximum tolerated dose was evaluated in mice (mg/kg of body weight).; type: functional

Row | SMILES | EC50 (Rift Valley fever virus [1]) | EC50 (Human respirovirus 3 [2]) | selectivity ratio (Rift Valley fever virus [3]) | MTC (Vero) | MTC (Mus musculus [4]) | EC50 [5] | EC50 (Human alphaherpesvirus 2 [6]) | EC50 (Vaccinia virus [7]) | MTC (Mus musculus [8]) | EC50 (Human alphaherpesvirus 2 [9]) | EC50 (Human respirovirus 3 [10]) | EC50 (Vaccinia virus [11]) | EC50 (Human alphaherpesvirus 2 [12]) | selectivity ratio [13] | MTC (Mus musculus [14]) | selectivity ratio [15] | EC50 (Human respirovirus 3 [16]) | selectivity ratio (Rift Valley fever virus [17]) | MTC (Mus musculus [18])
1 | NC(=O)c1ncn(C2O[C@H](CO)[C@@H](O)[C@H]2O)c1S (stereo partly drawn) | > 2 mM | 5 mM | 1.1 | >5 mM | >110 mg/kg | > 2 mM | > 5 mM | 3.8 mM |  |  |  |  |  |  |  |  |  |  | 
2 | CCSc1c(C(N)=O)ncn1C1O[C@H](CO)[C@@H](O)[C@H]1O (stereo partly drawn) | > 2 mM |  | 1.4 | >5 mM |  | > 2 mM |  |  | >121 mg/kg | > 5 mM | > 5 mM | 2.6 mM |  |  |  |  |  |  | 
3 | CCS(=O)(=O)c1c(C(N)=O)ncn1C1O[C@H](CO)[C@@H](O)[C@H]1O (stereo partly drawn) | > 2 mM | > 5 mM | 1.21 | >5 mM | >134 mg/kg | > 2 mM | > 5 mM | 3.5 mM |  |  |  |  |  |  |  |  |  |  | 
4 | Cc1c(C(N)=O)ncn1C1O[C@H](CO)[C@@H](O)[C@H]1O (stereo partly drawn) | 1.8 mM | 0.5 mM |  | 1.6 mM |  |  |  |  |  |  |  | 1.4 mM | 4 mM |  |  |  |  |  | 
5 | NC(=O)c1ncn(C2O[C@H](CO)[C@@H](O)[C@H]2O)c1SCc1ccccc1 (stereo partly drawn) | 1 mM | 4.4 mM | 1.9 | >5 mM | >146 mg/kg | 1 mM | > 5 mM |  |  |  |  | 0.23 mM |  |  |  |  |  |  | 
6 | CSc1c(C(N)=O)ncn1C1O[C@H](CO)[C@@H](O)[C@H]1O (stereo partly drawn) | 1.8 mM | 0.73 mM | 1.2 | 1.6 mM |  | > 1.7 mM |  |  |  | 4.1 mM |  | 0.28 mM |  | 0.9 | >100 mg/kg |  |  |  | 
7 | CS(=O)(=O)c1c(C(N)=O)ncn1C1O[C@H](CO)[C@@H](O)[C@H]1O (stereo partly drawn) | 0.0087 mM |  | 2.8 | >5 mM | >400 mg/kg | 0.65 mM |  | > 5 mM |  |  |  |  | 5 mM |  |  | 1.4 | > 5 mM |  | 
8 | NC(=O)c1ncn([C@@H]2O[C@H](CO)[C@@H](O)[C@H]2O)n1 [RIBAVIRIN] |  |  |  |  |  |  |  |  |  |  |  |  |  |  |  | 1.5 |  | 4 | >100 mg/kg
